Results published in ChEMBL document CHEMBL4513216, “Probing the Open Global Health Chemical Diversity Library for Multistage-Active Starting Points for Next-Generation Antimalarials” (ACS Infect Dis, 2020).

Experiment: Toxicity liver stage against HepG2, at 10uM
Type: cell-based
Set-up: test concentration 10 uM, cell line HepG2-A16-CD81EGFP
Conditions: human, HepG2-A16-CD81EGFP cells; read-out: INHIBITION
Method in brief: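 Uninfected HepG2-A16-CD81EGFP cells, 3 × 10^3 per well, 1536-well, plated on prespotted compound at 10 μM final, parasite-free screening media added to match infected plates; puromycin 10 μM positive, DMSO 0.5% negative; run in parallel with 48 h PbLuc assay at 37 °C, 5% CO2; viability by CellTiter-Glo luminescence, normalized to controls.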

SMILES | cytotoxicity at 10 µM [%]
CNC(=O)Nc1cc(-c2ccccc2C)nn1CCO | 7
O[C@H]1CC[C@@H](Cc2cc(-c3ccc(F)cc3)on2)O[C@@H]1CNCC1CC1 | -6.4
O=S(=O)(NC[C@H]1C[C@@H]2CCN1C[C@@H]2CN1CCCCC1)c1ccccc1 | -4.32
CC1CN(c2ncccc2C(=O)Nc2cccc3c2CCCC3)CCN1 (configuration not stated) | 4.65
Cc1nccn1-c1ccc(C(=O)NCC(F)(F)F)nn1 | -2.35
CN(C)C(=O)CNC(=O)c1ccc2c(-c3nccs3)noc2c1 | 7.19
Cc1cccc(NC(=O)N2CCn3cnc(COCC4CC4)c3C2)c1 | 3.83
CC(=O)N1CCC2(C1)c1ccccc1S(=O)(=O)N2CCC(C)C (configuration not stated) | -9.11
Cc1ccc(C(=O)N2C[C@H]3CN(Cc4csc(C)n4)C[C@H]3C2)cn1 | -143
Cc1nc(CN2C(=O)C[C@@H]3[C@@H]2CCN3S(=O)(=O)C2CC2)cs1 | -124
COCC1CC2(CCN(C(=O)c3ccc(F)cc3C)CC2)CO1 (configuration not stated) | -108
O=C1CC(c2ccc(C(=O)O)cc2)c2ncn(-c3ccccc3Cl)c2N1 (configuration not stated) | 2.03
O=C1CC(c2cccs2)Cc2nc(O)c(C(=O)N3CCCC3)cc21 (configuration not stated) | -3.96
Cn1nc(CNC(=O)C2COc3ccccc3O2)cc1C1CC1 (configuration not stated) | 7.52
Cc1cc(OCc2ccc(C(=O)O)s2)ccc1Cl | 12.2
CC(=O)Oc1ccnc(C(F)(F)F)c1C(C)=O | -11.4
O=C(c1cc(-c2cccs2)cs1)N1CCSCC1 | 10.4
O=C(Nc1ccc2c(c1)OCCO2)c1ccc(=O)[nH]n1 | 18.1
Fc1ccc2[nH]c3c(c2c1)CCN1C(c2ccncc2)N2CCC31CC2 (configuration not stated) | 4.67
Cc1nccnc1C1CCN(C2CCCC2O)CC1 (configuration not stated) | -1.35
CCN1CCCC1CNCc1cc2ccccc2[nH]c1=O (configuration not stated) | 1.78
Cc1ccc(=O)n(CC2(O)CCN(Cc3ccoc3)CC2)n1 | -24.2
Cc1nc(CC(=O)N2CCN(C)CC2c2ccccc2)cs1 (configuration not stated) | 3.49

SMILES | cytotoxicity at 10 µM [%]
COCCNC(=O)N1CCN(C(C)C(=O)NC2CCCC2)CC1 (configuration not stated) | 1.16
CCCC1CCCN(C(=O)CNC(=O)c2ccoc2C)CC1 (configuration not stated) | 4
CNS(=O)(=O)c1cc(C(=O)NC2COc3ccccc3C2)ccc1OC (configuration not stated) | 18.9
COc1nc(N2CCN(C(C)=O)CC2)ncc1Br | 0.27
CCOC(=O)C1(O)CCN(C(=O)Nc2ccc(CC)cc2)CC1 | -130
Cc1nc2n(n1)CC(Nc1nc(C(F)(F)F)nc3ccccc13)CC2 (configuration not stated) | -0.978
CCN(CC)S(=O)(=O)CC(=O)Nc1ccsc1 | -2.77
COC(=O)[C@@H]1C[C@@H](O)CN1Cc1ccn(-c2ccc(F)cc2)n1 | -5.17
O=C1CCN(C(=O)NCC(c2ccccc2)c2ccccc2)CCN1 | -1.44
CC(C)NC(=O)N1CCC[C@H]1C(=O)NCCCc1cccc(F)c1 | 4.27
CCc1[nH]nc(NC(=O)c2ccc(Cl)cn2)c1C | -9.69
CN1CCN(C(=O)c2cc(C#N)cn2C)c2ccccc2C1 | 5.45
Cc1nc2n(n1)CC(NCc1nc3ccccc3o1)CC2 (configuration not stated) | -0.608
CC(NC(=O)Nc1ccncc1)c1ccc2c(c1)CC(=O)N2 (configuration not stated) | -5.76
COc1cccc(NC(=O)NC(C)c2ccc3c(c2)CC(=O)N3)c1 (configuration not stated) | -3.49
CCC(C)NC(=O)c1ccc(CNC(=O)CCC(C)C)cc1 (configuration not stated) | 2.27
NC(=O)CN1CCC(NC2CCCCc3ccccc32)CC1 (configuration not stated) | -7.86
CCC(C)(C)NCc1nc(C(C)(C)NC(=O)OC(C)(C)C)no1 | 2.35
Cc1noc(CN(C)CC2CCN(CCO)CC2)n1 | 5.82
COCCNC(=O)Nc1ccn(-c2cccc(C(F)(F)F)c2)n1 | -1.94
CN(CCOc1ccc(Br)cc1)Cc1cscn1 | 5.25
CS(=O)(=O)CCCSCc1ccc(Br)c(F)c1 | 4.64
COc1ccccc1-c1cc(NC(=O)CC2CCS(=O)(=O)C2)[nH]n1 (configuration not stated) | -113

SMILES | cytotoxicity at 10 µM [%]
O=C1N(CC2CC2)C2(CCSCC2)NC12CCCC2 | -150
Cc1ccc(CNCc2cccc3cccnc23)c(OC2CCOC2)c1 (configuration not stated) | 1.42
Cc1nc(NC(=O)CCOCC(F)(F)F)ccc1Br | 6.27
CCC1CN(C(=O)c2cnc(-c3ccccc3)s2)CCO1 (configuration not stated) | -2.63
COc1ccc(C(=O)Nc2ccc3c(c2)C(=O)NC3)cc1Br | 3.53
Cc1noc(C)c1CS(=O)(=O)CC(=O)N1c2ccccc2CC1C (configuration not stated) | 3.53
Cc1nc(C2(NCc3c(C)nn(C)c3N3CCOCC3)CCC2)no1 | 4.98
Cc1cc(CS(=O)(=O)NC2CCCCC2)on1 | 2.92
Cc1cccnc1C(NC(=O)CNC(=O)c1ccoc1C)C(C)C (configuration not stated) | 2.45
COc1ccc(C2CCCN2C(=O)c2ccnc(NC3CC3)c2)cc1 (configuration not stated) | 3.07
CC(NCc1ccc(OCc2nccn2C)cc1)c1cccnc1 (configuration not stated) | -4.47
CC(C)CS(=O)(=O)NC(=O)c1ccc2c(c1)ncn2C | -9.94
Cc1nn(C)cc1C(=O)N1CCC(CSc2ccccc2)C1 (configuration not stated) | 2.84
CC(C)(CNc1ccc2ccc(F)cc2n1)NS(C)(=O)=O | -7.04
CN(CC(O)C1CC1)C(=O)Nc1ccc(F)c(-n2cccc2)c1 (configuration not stated) | 2.2
CCc1nc(CNc2ccc(F)cc2I)no1 | 3.36
CCN1CCCC1CN(CCN(C)C)S(=O)(=O)c1cccc(C#N)c1 (configuration not stated) | -12.1
CCN1CCC(CC(=O)NCC(O)c2ccc3ccccc3c2)CC1 (configuration not stated) | -5.26
N[C@H]1CCCN(C(=O)c2cnc(COc3ccccc3)nc2O)C1 | 1.67
COc1ccc(-c2cc(C3CC3)c(C#N)c(N)n2)cc1F | -2.84
O=C1CCCN1C1CCCN(CCn2cc(Cl)cn2)C1 (configuration not stated) | -0.626
COc1ccc2ncn(Cc3ncc[nH]3)c(=O)c2c1 | -11
Cc1cccc(C(C(=O)NCCn2cccc2)N(C)C)c1 (configuration not stated) | -9.12

SMILES | cytotoxicity at 10 µM [%]
CCn1ncnc1C(C)Nc1cc(C2CCNCC2)nc(C)n1 (configuration not stated) | -6.77
Cc1ccc(-c2noc(C(O)CC(C)C)n2)nn1 (configuration not stated) | -7.72
CC(C)(NC(=O)c1coc(COc2cccc(F)c2)n1)C(N)=O | -136
CCOCCC(=O)NCC1COc2c(cccc2OC)C1 (configuration not stated) | -142
CNC(=O)c1nc(CN2CCOC(Cc3ccc(F)cc3)C2)no1 (configuration not stated) | -2.28
CCN(Cc1ccncc1)C(=O)c1cn(CCC2CCCCC2)nn1 | 10.5
Cn1cc(C(=O)N2CC[C@@]3(O)CCN(C(=O)C4CCC4)C[C@H]3C2)cn1 | -140
Cc1cnccc1NCCNC1CCN(CC(C)C)CC1 | -10
CCc1nc(C)c([C@H]2CN(C)C[C@@H]2C(=O)Nc2ccc(OC)nc2)[nH]1 | -3.59
Cc1ccc2nc(CN(C)Cc3[nH]nc4c3CCC4)[nH]c2c1C | 2.74
COc1cc2[nH]c(=O)c(CN3CCCC3C)cc2c(OC)c1OC (configuration not stated) | -7.74
Cc1ccc2nc(CN3CCCCC3CCN3CCOCC3)cn2c1 (configuration not stated) | 3.28
CCc1ncc2c(n1)CN(c1cc(NCCO)nc(N)n1)C2 | -4.49
Cc1ccccc1C(CNc1ncnc2c1CCNCC2)N(C)C (configuration not stated) | 21.5
Cc1cc(CN2CCC(CNC(=O)C3(c4ccccc4)CC3)C2)[nH]n1 (configuration not stated) | -145
Cc1cc2ccccc2n1CCC(=O)N1CCCC(O)(CN(C)C)CC1 (configuration not stated) | -1.88
CS(=O)(=O)N1CCCCC1CCc1ccc(O)cc1 (configuration not stated) | -0.311
Cc1nc(NCCC23CCCN2CCC3)cc(C2CCCNC2)n1 (configuration not stated) | 7.98
CNc1cc(-c2nc(CCN3CCCC3=O)no2)ccn1 | 7.46
CCCc1nc(C(=O)N(C)Cc2cc(CC)no2)cs1 | 6.75
CC(C)Nc1ncc(CN2C[C@@H](CN3CCC(O)CC3)[C@@H](CO)C2)cn1 | 18.5
Cc1ccc(NC2CCN(C(=O)CCc3ccsc3)CC2)nn1 | 4.3
CCOCC(O)CN1CCN(C(=O)c2cc(C)ccc2F)CC1 (configuration not stated) | 5.71

SMILES | cytotoxicity at 10 µM [%]
CC(Cn1cccn1)NCc1nc(-c2ccccn2)no1 (configuration not stated) | -5.17
COCc1nc(C(=O)NS(=O)(=O)c2ccc(Cl)cc2F)cs1 | 8.13
O=C(c1cccnc1N1CCOCC1)N1CCCC(n2cccn2)C1 (configuration not stated) | 0.985
Cc1ccc(CC(=O)N2CCC(Nc3cccnn3)CC2)s1 | -7.01
Cn1c(NCC(O)c2ccc(F)cc2)c(C#N)c(=O)n(C)c1=O (configuration not stated) | -7.57
Cc1nc(CN(C)C2CCN(CCCc3ccccc3)C2)no1 (configuration not stated) | -16.1
Cc1cnn(CC2CCCN2C(=O)c2c(F)cccc2Cl)c1 (configuration not stated) | -29.1
Cc1cnn(CC2CCCCN2Cc2nccn2CC(F)(F)F)c1 (configuration not stated) | -13.7
Cc1oc(C)c(C(=O)N2CCN(Cc3cscn3)CC2)c1C | -10.6
Cc1csc(CNC(=O)N(C)Cc2ccc3c(c2)OCCO3)n1 | 5.38
CCOc1ccccc1-c1noc(CN2CCN(CCOC)CC2)n1 | -4.9
CCC(O)CN(CC(=O)NC(=O)NC1CC1)c1ccccc1 (configuration not stated) | -2.48
O=C(CSc1ccc(F)cc1)NS(=O)(=O)c1ccc2c(c1)OCCO2 | -29.1
CCc1nc(CN2CCCC(NCc3nnc(C4CC4)o3)C2)no1 (configuration not stated) | -5.73
c1ccc(CN2CC[C@H]3CO[C@H](CNc4ncccn4)[C@H]3C2)cc1 | -5.87
CN1C[C@@H]2CN(Cc3ccsc3)CCC[C@]2(C(=O)O)C1 | -141
Cc1cccnc1N1CC2(CCN(Cc3cccnc3)C2)C1 | -8.13
O=c1c(=CS(=O)(=O)Nc2ccccc2)[nH]c(=O)n2cccc12 | 0.458
O=C(C1CCOCC1)N1C[C@@H]2CC[C@H]1CN(C1Cc3ccccc3C1)C2 | -0.317
CN(C)C(=O)N1C[C@@H]2CC[C@H]1CN(C1Cc3ccccc3C1)C2 | -0.581
